The source of these data is ChEMBL document CHEMBL3286393 (J Med Chem, 2014).

Activity calls are given as the source filed them. No cut-off for these calls is given here.

Assay [1] deals with T1, Prostaglandin G/H synthase 1 (Ovis aries) (UniProt P05979).
T1 sequence (whole entry): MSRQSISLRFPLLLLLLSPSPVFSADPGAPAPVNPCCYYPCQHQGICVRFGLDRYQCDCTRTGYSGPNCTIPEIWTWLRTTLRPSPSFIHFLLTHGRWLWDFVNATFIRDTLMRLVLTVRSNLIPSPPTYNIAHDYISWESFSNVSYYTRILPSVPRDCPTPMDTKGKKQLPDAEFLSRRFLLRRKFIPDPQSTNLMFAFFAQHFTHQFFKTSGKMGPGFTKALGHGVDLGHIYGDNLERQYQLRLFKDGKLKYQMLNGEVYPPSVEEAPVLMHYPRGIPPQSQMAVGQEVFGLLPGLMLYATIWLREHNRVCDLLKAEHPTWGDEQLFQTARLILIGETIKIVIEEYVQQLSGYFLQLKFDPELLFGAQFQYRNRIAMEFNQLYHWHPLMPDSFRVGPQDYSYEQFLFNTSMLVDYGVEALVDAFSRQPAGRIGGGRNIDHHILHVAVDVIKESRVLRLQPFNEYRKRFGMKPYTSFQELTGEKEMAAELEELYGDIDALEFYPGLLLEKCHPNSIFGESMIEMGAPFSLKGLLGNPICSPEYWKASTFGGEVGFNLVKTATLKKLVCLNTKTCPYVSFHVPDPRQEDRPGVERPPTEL
Description: Inhibition of purified ovine COX-1 assessed as residual activity by measuring formation of 12-HHT from arachidonic acid preincubated at 10 uM for 5 mins before substrate addition measured after 5 mins by HPLC analysis relative to control; values are per cent of control.

Assay [2] deals with T2, Polyunsaturated fatty acid lipoxygenase ALOX12 (Homo sapiens, UniProt P18054).
T2 sequence (P18054 whole entry): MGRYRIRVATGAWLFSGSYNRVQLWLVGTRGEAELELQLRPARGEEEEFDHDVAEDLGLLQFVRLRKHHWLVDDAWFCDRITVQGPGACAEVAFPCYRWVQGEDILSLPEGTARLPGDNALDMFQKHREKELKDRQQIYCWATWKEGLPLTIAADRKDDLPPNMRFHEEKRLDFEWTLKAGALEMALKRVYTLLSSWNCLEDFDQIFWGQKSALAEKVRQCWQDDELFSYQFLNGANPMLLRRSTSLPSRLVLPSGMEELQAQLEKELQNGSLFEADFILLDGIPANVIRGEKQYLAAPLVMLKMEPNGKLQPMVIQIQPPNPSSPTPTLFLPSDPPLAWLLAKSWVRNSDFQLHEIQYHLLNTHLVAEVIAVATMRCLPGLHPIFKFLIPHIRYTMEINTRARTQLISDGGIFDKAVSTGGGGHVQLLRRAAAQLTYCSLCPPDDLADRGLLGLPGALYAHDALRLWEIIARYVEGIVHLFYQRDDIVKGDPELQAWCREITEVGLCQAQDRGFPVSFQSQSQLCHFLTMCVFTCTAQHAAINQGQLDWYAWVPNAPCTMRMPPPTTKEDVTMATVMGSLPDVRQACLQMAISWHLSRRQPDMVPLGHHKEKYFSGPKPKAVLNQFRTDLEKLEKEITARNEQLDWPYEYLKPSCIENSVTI
Kind of assay: Inhibition of 12-LO in human neutrophils.

Assay [3] concerns the target T3, Prostaglandin E synthase (Homo sapiens) (UniProt O14684).
T3 sequence (whole entry): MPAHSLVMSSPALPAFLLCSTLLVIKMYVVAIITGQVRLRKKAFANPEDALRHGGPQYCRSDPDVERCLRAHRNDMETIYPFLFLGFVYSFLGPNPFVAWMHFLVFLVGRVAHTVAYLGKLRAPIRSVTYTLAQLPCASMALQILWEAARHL
Description: (§1) Inhibition of mPGES1-mediated PGE2 formation in LPS-stimulated human monocytes preincubated for 15 mins before arachidonic acid substrate addition measured after 30 mins by UPLC-MS/MS analysis. The class given is cell-based. In a few lines: (§2)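 Fresh human monocytes (adherence-isolated, >85% CD14+; 5 × 10⁶/well) primed with LPS 1 μg/mL for 24 h. Washed, 15 min preincubation, then 2.5 μM A23187 plus 20 μM arachidonic acid for 30 min. Eicosanoids extracted and measured by UPLC-MS/MS, normalized to PGB1 as relative intensities. Two to three independent experiments.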

The target of the next assay is T4, Prostaglandin E synthase (Homo sapiens, UniProt O14684).
T4 sequence (O14684 whole entry): T3 sequence (whole entry)
The description is as §1. Type of assay: cell-based. In a few lines: as §2

For assay [4], the target named is T5, Polyunsaturated fatty acid lipoxygenase ALOX15 (Homo sapiens, UniProt P16050).
T5 sequence (P16050 whole entry): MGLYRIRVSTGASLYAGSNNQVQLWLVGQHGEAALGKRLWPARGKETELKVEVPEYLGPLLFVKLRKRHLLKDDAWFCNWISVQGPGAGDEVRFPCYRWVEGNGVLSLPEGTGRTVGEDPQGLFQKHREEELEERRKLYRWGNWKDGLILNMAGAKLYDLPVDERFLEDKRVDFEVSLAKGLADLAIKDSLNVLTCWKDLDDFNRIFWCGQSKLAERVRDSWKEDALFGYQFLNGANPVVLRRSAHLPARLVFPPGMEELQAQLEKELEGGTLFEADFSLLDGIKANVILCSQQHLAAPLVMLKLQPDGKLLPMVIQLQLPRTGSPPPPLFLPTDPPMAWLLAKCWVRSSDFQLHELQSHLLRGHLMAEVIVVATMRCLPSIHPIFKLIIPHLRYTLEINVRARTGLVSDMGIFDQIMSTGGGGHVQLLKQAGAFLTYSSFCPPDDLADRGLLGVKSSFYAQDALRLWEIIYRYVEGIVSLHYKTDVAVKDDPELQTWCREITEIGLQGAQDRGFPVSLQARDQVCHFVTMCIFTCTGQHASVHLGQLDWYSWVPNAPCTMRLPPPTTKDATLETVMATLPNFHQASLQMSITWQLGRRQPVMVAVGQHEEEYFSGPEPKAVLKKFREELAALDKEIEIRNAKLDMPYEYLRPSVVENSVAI
Description: Inhibition of 15-LO-mediated 15-HETE formation in LPS-stimulated human monocytes preincubated for 15 mins before arachidonic acid substrate addition measured after 30 mins by UPLC-MS/MS analysis. The class given is cell-based.

Assay [5] relates to Mus musculus. Description: Antiinflammatory activity in zymosan-induced peritonitis CD1 mouse model assessed as suppression of neutrophil infiltration at 10 mg/kg, ip administered 30 mins before challenge measured 4 hrs post zymosan challenge relative to control. The class given is functional. As to conditions: route intraperitoneal. In a few lines: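 Zymosan peritonitis in male CD-1 mice (n = 5−11): ip dose in 2% DMSO/saline 30 min before ip zymosan. Peritoneal lavage with 3 mL cold PBS at 4 h. Exudate cells counted by light microscopy in a Burker chamber after trypan blue staining; % inhibition vs vehicle.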

Assay [6] relates to Mus musculus. Kind of assay: Antiinflammatory activity in zymosan-induced peritonitis CD1 mouse model assessed as suppression of MPO activity at 10 mg/kg, ip administered 30 mins before challenge measured 4 hrs post zymosan challenge relative to control. Type of assay: functional. The note with it: route intraperitoneal. The method, boiled down:
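In male CD-1 mice (n = 5−11 per group), dose was given ip in 2% DMSO/saline 30 min before ip zymosan (2 mg/mL, 0.5 mL). Lavage 4 h later. Pelleted exudate cells disrupted; supernatant mixed with 0.167 mg/mL o-dianisidine and 0.0005% H2O2 in PBS, read kinetically by absorbance. U/mL from human neutrophil MPO calibration; % inhibition vs vehicle.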

For orientation: residual activity means the activity still measured, relative to the control. Consider `COc1cc(/C=C/C(=O)/C=C/c2cc(CC=C(C)C)c(O)c(OC)c2)cc(CC=C(C)C)c1O`, for which the residual activity in assay [1] worked out at 78.7%. Broadly, the IC50 is the concentration that inhibits the measured activity by half. Low values mean inhibition by little substance, high ones a need for much substance. The compound `COc1cc(/C=C/c2cc(/C=C/c3ccc(O)c(OC)c3)[nH]n2)ccc1O` [CURCUMIN PYRAZOLE] had a half-maximal inhibitory concentration (IC50) in assay [2] of 7.3 µM. The inhibition result in assay [3] is “Active”. For `COc1cc(/C=C/C(=O)CC(=O)/C=C/c2ccc(O)c(OC)c2)ccc1O` [CURCUMIN], the half-maximal inhibitory concentration (IC50) (on Prostaglandin E synthase; in assay [4]) was 1.2 µM in each case.

As a reminder, the inhibition in vivo is the relative decrease from the control value, in per cent. With `COc1cc(/C=C/c2cc(/C=C/c3cc(CC=C(C)C)c(O)c(OC)c3)[nH]n2)cc(CC=C(C)C)c1O`, on Prostaglandin E synthase, the half-inhibitory concentration (IC50) was greater than 10 µM. In addition, the inhibition in vivo at 10 mg/kg in the assay on Mus musculus [5] was 75%; with Mus musculus [6] it was 39%. Take `COc1cc(/C=C/c2cc(-c3ccc(O)c(OC)c3)[nH]n2)ccc1O`: half-maximal inhibition in assay [2] (IC50) was put at 7.7 µM. Also, the inhibition entry in assay [3] was “Active”. On to `COc1cc(/C=C/C(=O)CC(=O)/C=C/c2cc(CC=C(C)C)c(O)c(OC)c2)cc(CC=C(C)C)c1O`, for which the residual activity in assay [1] came to 80.2%.
